Measured values from different studies.
Each line is one published result; the experiments were not run side by side.
Target: Serine/threonine-protein kinase 38-like (STK38L, Homo sapiens, UniProt Q9Y2H1)

Structure (SMILES) | assay | conditions | remaining binding [%]
Nc1ncc2c(n1)-c1c([nH]c3ccc(C#CC4CC4)cc13)CCCC2 | binding, competition with immobilised ligand | 1 µM | 100
c1cncc(-c2cccc(Nc3nccc(NC4CCCCC4)n3)c2)c1 | binding, competition with immobilised ligand | 10 µM | 100
CC1=C(C#N)[C@@H](c2ccc3[nH]nc(C)c3c2)C(C#N)=C(c2ccc(Cl)cc2)N1 | binding, competition with immobilised ligand | 1 µM | 100
COc1ccnn2ncc(-c3ccnc(N(C)C)n3)c12 | binding | 1 µM | 96
Cc1cnc(Nc2ccc(C(=O)N3CCC(N4CCCC4)CC3)cc2)nc1-c1cc2ccccc2s1 | binding, competition with immobilised ligand | 1 µM | 100
Cc1nccc(COC(=O)N2C[C@@H]3[C@@H](CNC(=O)c4ccc5[nH]nnc5c4)[C@@H]3C2)n1 | cell-free assay, competition with immobilised ligand | 1 µM | 70
CCN1CCN(Cc2ccc(C(=O)Nc3ccc(C)c(Oc4ccc5c(c4)CC(=O)N5)c3)cc2C(F)(F)F)CC1 | binding, competition with immobilised ligand | 1 µM | 100
O=C(c1ccc(Nc2nccc(-c3cc4ccccc4s3)n2)cc1)N1CCC(N2CCCC2)CC1 | binding, competition with immobilised ligand | 1 µM | 94
CN(CCCC(F)(F)F)c1nccc(-c2cnn3ncccc23)n1 | binding | 1 µM | 100
FC(F)(F)Oc1cccc(-c2cnc3ccc(-c4ccncc4)nn23)c1 | cell-free assay, competition with immobilised ligand | 5 µM | 89
CNC(=O)[C@@H]1CC[C@@H](n2c(-c3ccc4cnccc4c3)nc3ccc(C(=O)NCc4cccc(C(N)=O)c4)cc32)C1 | binding, competition with immobilised ligand | 1 µM | 100
O=C(NCCCN1CCOCC1)c1ccc(Nc2nccc(-c3cc4ccccc4s3)n2)cc1 | binding, competition with immobilised ligand | 1 µM | 100
c1cnn2ncc(-c3ccnc(N4CCC45COC5)n3)c2c1 | binding | 1 µM | 78
CNC(=O)Nc1ccc2c(c1)[C@@]1(CC2)OC(=O)N(CC(=O)N(Cc2ccc(F)cc2)[C@@H](C)C(F)(F)F)C1=O | binding, competition with immobilised ligand | 1 µM | 67
O=C(Nc1c[nH]nc1C(=O)NC1CCNCC1)c1cc(F)cc(F)c1 | binding, competition with immobilised ligand | 1 µM | 93
N[C@H]1CCN(c2nccc(-c3cnn4ncccc34)n2)C1 | binding | 1 µM | 100
COc1ccc2cc(OCC3(C(=O)O)CN(C(=O)c4ccc(F)cc4)C3)ccc2c1 | binding, competition with immobilised ligand | 1 µM | 86
C[C@@H]1CCN(c2nccc(-c3cnn4ncccc34)n2)C1 | binding | 1 µM | 100
O=C(NC[C@@H]1[C@H]2CN(C(=O)OCc3cc(C(F)(F)F)cc(C(F)(F)F)c3)C[C@@H]12)c1ccc2[nH]nnc2c1 | cell-free assay, competition with immobilised ligand | 1 µM | 45
CN(C)c1nccc(-c2cnc3ncccn23)n1 | binding | 1 µM | 100
N#CC1(c2ccccn2)CCN(Cc2cc(C(=O)N3CCCC3)c(=O)n3ccccc23)CC1 | cell-free assay, competition with immobilised ligand | 1 µM | 90
COc1cnc(Nc2cccc(S(N)(=O)=O)c2)nc1N1CCN(c2ccccc2)C(=O)C1 | binding, competition with immobilised ligand | 1 µM | 100
